# Read-outs that look alike come from different tables or passages of the source.
# Experiments:
# [1] = tested on: patients with mCRPC previously treated with enzalutamide; assay: Toxicity evaluation, adverse events graded by CTCAE version 4.0; assay type: in vivo, human
# Procedure, shortened: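 Adverse events in enrolled mCRPC patients were graded per NCI CTCAE v4.0 during oral dosing: twice-daily titration to 450 mg, later 750 mg or 600 mg once daily. A related Grade 3 event held treatment until recovery to Grade 1 or baseline. Investigator-discretion reductions were allowed for low-grade events. Drug was stopped for Grade 4 events, a delay over 6 weeks, or more than 2 reductions.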
# [2] = tested on: patients with mCRPC previously treated with enzalutamide; assay: Phase 2 open label study: PSA response, time to progression, overall survival; assay type: in vivo, human
# Procedure, shortened: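 Open-label trial in men aged 18 or older with progressive mCRPC after more than three 28-day enzalutamide cycles, split into pre- and post-docetaxel cohorts. Oral dosing without routine steroids: 150 mg twice daily titrated to 450 mg twice daily, later amended to 750 mg, then 600 mg, once daily. PSA response was a ≥50% drop from baseline at 12 weeks (PCWG2). Radiographic progression by modified RECIST 1.1. Kaplan-Meier time to progression and overall survival.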
# [3] = tested on: CYP17 lyase; settings: cited from earlier work
# [4] = Pharmacokinetic analysis, plasma concentrations by LC-MS/MS, noncompartmental; assay type: in vivo, human; settings: for half-life / Cmax / Tmax / Vd/F: male, human, plasma; for Vd/F: Vz/F
# [5] = tested on: enzalutamide-resistant cell lines (e.g. C4–2, C4–2B, MR49C, MR49F); settings: established enzalutamide-resistant cell lines; cited from earlier work
# [6] = tested on: patients with CRPC; settings: phase 1 study, once daily dosing; cited from earlier work
# [7] = tested on: CRPC cell lines MR49F, MDA-PCA-133, LNCaP; settings: MDA-PCA-133, LNCaP (AR F876L, H874Y, T877A); cited from earlier work
# [8] = tested on: patients with CRPC; settings: cited from earlier work; for PSA response rate: treatment naïve patients, daily cumulative doses of 600 mg or greater
# [9] = tested on: patients with mCRPC; settings: sequence of ENZ followed by AA, cited from earlier work
# [10] = N = 17, attribution at least possible
# [11] = 600 mg oral, C1D1 (n=4), first dose
# [12] = 600 mg oral, C2D1 (n=4), steady-state
# [13] = 750 mg oral, C1D1 (n=3), first dose
# [14] = 750 mg oral, C2D2 (n=l), steady-state
# [15] = po, 600 mg, 600 mg oral, C1D1 (n=4), first dose
# [16] = po, 600 mg, 600 mg oral, C2D1 (n=4), steady-state
# [17] = po, 750 mg, 750 mg oral, C1D1 (n=3), first dose
# [18] = po, 750 mg, 750 mg oral, C2D2 (n=l), steady-state
compound,measurement,setting,value
CC(C)[C@](O)(c1ccc2cc(OC(F)F)c(OC(F)F)cc2c1)c1c[nH]nn1 [Seviteronel],"Blurred Vision, All Grades (Gr 1–3)",[1]; [10],4 (24) No. Patients (%)
same,"Blurred Vision, Grade 1",[1]; [10],3 (18) No. Patients (%)
same,"Blurred Vision, Grade 2",[1]; [10],1 (6) No. Patients (%)
same,"Blurred Vision, Grade 3",[1]; [10],0 (0) No. Patients (%)
same,"Concentration Impairment, All Grades (Gr 1–3)",[1]; [10],14 (82) No. Patients (%)
same,"Concentration Impairment, Grade 1",[1]; [10],9 (53) No. Patients (%)
same,"Concentration Impairment, Grade 2",[1]; [10],4 (24) No. Patients (%)
same,"Concentration Impairment, Grade 3",[1]; [10],1 (6) No. Patients (%)
same,"Dizziness, All Grades (Gr 1–3)",[1]; [10],6 (35) No. Patients (%)
same,"Dizziness, Grade 1",[1]; [10],3 (18) No. Patients (%)
same,"Dizziness, Grade 2",[1]; [10],1 (6) No. Patients (%)
same,"Dizziness, Grade 3",[1]; [10],2 (12) No. Patients (%)
same,"Edema (limbs), All Grades (Gr 1–3)",[1]; [10],3 (18) No. Patients (%)
same,"Edema (limbs), Grade 1",[1]; [10],2 (12) No. Patients (%)
same,"Edema (limbs), Grade 2",[1]; [10],1 (6) No. Patients (%)
same,"Edema (limbs), Grade 3",[1]; [10],0 (0) No. Patients (%)
same,"Fall, All Grades (Gr 1–3)",[1]; [10],3 (18) No. Patients (%)
same,"Fall, Grade 1",[1]; [10],1 (6) No. Patients (%)
same,"Fall, Grade 2",[1]; [10],1 (6) No. Patients (%)
same,"Fall, Grade 3",[1]; [10],1 (6) No. Patients (%)
same,"Fatigue, All Grades (Gr 1–3)",[1]; [10],11 (65) No. Patients (%)
same,"Fatigue, Grade 1",[1]; [10],3 (18) No. Patients (%)
same,"Fatigue, Grade 2",[1]; [10],8 (47) No. Patients (%)
same,"Fatigue, Grade 3",[1]; [10],0 (0) No. Patients (%)
same,"Gait Disturbance, All Grades (Gr 1–3)",[1]; [10],3 (18) No. Patients (%)
same,"Gait Disturbance, Grade 1",[1]; [10],3 (18) No. Patients (%)
same,"Gait Disturbance, Grade 2",[1]; [10],0 (0) No. Patients (%)
same,"Gait Disturbance, Grade 3",[1]; [10],0 (0) No. Patients (%)
same,"Hypotension, All Grades (Gr 1–3)",[1]; [10],4 (24) No. Patients (%)
same,"Hypotension, Grade 1",[1]; [10],1 (6) No. Patients (%)
same,"Hypotension, Grade 2",[1]; [10],2 (12) No. Patients (%)
same,"Hypotension, Grade 3",[1]; [10],1 (6) No. Patients (%)
same,"Malaise, All Grades (Gr 1–3)",[1]; [10],3 (18) No. Patients (%)
same,"Malaise, Grade 1",[1]; [10],0 (0) No. Patients (%)
same,"Malaise, Grade 2",[1]; [10],3 (18) No. Patients (%)
same,"Malaise, Grade 3",[1]; [10],0 (0) No. Patients (%)
same,"Nausea, All Grades (Gr 1–3)",[1]; [10],9 (53) No. Patients (%)
same,"Nausea, Grade 1",[1]; [10],7 (41) No. Patients (%)
same,"Nausea, Grade 2",[1]; [10],0 (0) No. Patients (%)
same,"Nausea, Grade 3",[1]; [10],2 (12) No. Patients (%)
same,"Presyncope, All Grades (Gr 1–3)",[1]; [10],3 (18) No. Patients (%)
same,"Presyncope, Grade 1",[1]; [10],0 (0) No. Patients (%)
same,"Presyncope, Grade 2",[1]; [10],3 (18) No. Patients (%)
same,"Presyncope, Grade 3",[1]; [10],0 (0) No. Patients (%)
same,"Tremor, All Grades (Gr 1–3)",[1]; [10],10 (59) No. Patients (%)
same,"Tremor, Grade 1",[1]; [10],9 (53) No. Patients (%)
same,"Tremor, Grade 2",[1]; [10],1 (6) No. Patients (%)
same,"Tremor, Grade 3",[1]; [10],0 (0) No. Patients (%)
same,"Vomiting, All Grades (Gr 1–3)",[1]; [10],3 (18) No. Patients (%)
same,"Vomiting, Grade 1",[1]; [10],3 (18) No. Patients (%)
same,"Vomiting, Grade 2",[1]; [10],0 (0) No. Patients (%)
same,"Vomiting, Grade 3",[1]; [10],0 (0) No. Patients (%)
same,Grade 4 adverse events related to study treatment,[1]; in vivo,No Grade 4 adverse events related to the study treatment were reported
same,number of Grade 3 adverse events,[1]; in vivo,nine
same,Concentration impairment Grade 2 or higher,[1]; of 17 patients,5 patients
same,patients with CNS toxicities that contributed to treatment discontinuation,[1]; of 17 patients,nine
same,diarrhea,[1]; patients receiving 750 mg once daily,not reported
same,tolerability,"[1]; twice daily 450 mg or once daily 600/750 mg, without oral steroids",not generally well tolerated
same,rate of significant PSA response (≥ 50% decrease in baseline serum PSA),"[2]; all 17 patients, after 12 weeks of seviteronel, PCWG2 criteria",6%
same,patients having documented PSA progression per PCWG2,[2]; of 17 patients,8 patients
same,minimal decline in PSA,"[2]; one patient, pre-chemotherapy cohort, 750 mg once daily reduced to 450 mg once daily, after 11 weeks",15%
same,selectivity towards the CYP17 lyase over hydroxylase,[3],approximately 10 fold
same,AUC/D (dose-normalized),[4]; [11],55.1 ± 7.21 mg·h/L/mg
same,Cmax/D (dose-normalized),[4]; [11],6.77 ± 3.20 mg/L/mg
same,CL/F,"[4]; 600 mg oral, C1D1 (n=4), first dose, Dose/AUCinf",18.4 ± 2.50 L/h
same,AUC/D (dose-normalized),[4]; [12],92.3 ± 9.94 mg·h/L/mg
same,Cmax/D (dose-normalized),[4]; [12],7.76 ± 1.93 mg/L/mg
same,CL/F,"[4]; 600 mg oral, C2D1 (n=4), steady-state, Dose/AUCtau",10.9 ± 1.32 L/h
same,AUC/D (dose-normalized),[4]; [13],58.9 ± 2.87 mg·h/L/mg
same,Cmax/D (dose-normalized),[4]; [13],6.82 ± 2.54 mg/L/mg
same,CL/F,"[4]; 750 mg oral, C1D1 (n=3), first dose, Dose/AUCinf",17.0 ± 0.84 L/h
same,AUC/D (dose-normalized),[4]; [14],84.6 mg·h/L/mg
same,Cmax/D (dose-normalized),[4]; [14],7.53 mg/L/mg
same,CL/F,"[4]; 750 mg oral, C2D2 (n=l), steady-state, Dose/AUCtau",11.8 L/h
same,increase of dose-normalized steady-state AUCτ over first dose AUCINF,"[4]; 6 patients, p=0.001",61%
same,"dose-normalized CMAX, mean",[4]; Cycle 1,6.79 µg/L/mg
same,dose-normalized first dose AUCINF,[4]; first dose,56.7 µg·h/L/mg
same,half-life,"[4]; oral, mean first dose half-life, 48-hr sampling window, range 7.9 – 23.5 hr",13.9 h
same,Cmax,[4]; [15],4070 ± 1920 ng/mL
same,Cmax,[4]; [16],4660 ± 1160 ng/mL
same,half-life,"[4]; po, 600 mg, T1/2, 600 mg oral, C1D1 (n=4), first dose",16.4 ± 4.78 h
same,half-life,"[4]; po, 600 mg, T1/2, 600 mg oral, C2D1 (n=4), steady-state",14.8 ± 5.94 h
same,Tmax,[4]; [15],2 h
same,Tmax,[4]; [16],5 ± 2.58 h
same,Vd/F,[4]; [15],438 ± 146 L
same,Vd/F,[4]; [16],229 ± 77.7 L
same,Cmax,[4]; [17],5110 ± 1900 ng/mL
same,Cmax,[4]; [18],5650 ng/mL
same,half-life,"[4]; po, 750 mg, T1/2, 750 mg oral, C1D1 (n=3), first dose",10.5 ± 4.35 h
same,half-life,"[4]; po, 750 mg, T1/2, 750 mg oral, C2D2 (n=l), steady-state",18.3 h
same,Tmax,[4]; [17],2 ± 1.7 h
same,Tmax,[4]; [18],2 h
same,Vd/F,[4]; [17],260 ± 121 L
same,Vd/F,[4]; [18],312 L
same,time to reach 97% steady-state,[4]; once daily dosing,69.5 h
same,expected accumulation above first-dose,[4]; once daily dosing until steady-state,43%
same,increase of steady-state dose-normalized CMAX over Cycle 1,[4]; p=0.44,20%
same,start of apparent monophasic elimination post dose,[4]; single oral dose 600mg or 750mg with food,2 to 4 h
same,"dose-normalized CMAX, mean",[4]; steady-state,8.16 µg/L/mg
same,dose-normalized steady-state AUCτ,[4]; steady-state,91.3 µg·h/L/mg
same,potency compared with AA,[5],more potent than AA
same,patients experiencing fatigue,[6],71%
same,patients with blurry vision,[6],33%
same,patients with dizziness,[6],52%
same,efficacy in in vivo models,[7],effective
same,PSA declines of 50% or greater,"[8]; 450 mg twice daily, patients who had previously received ENZ",2 of 7
same,response rate,"[8]; pre-treated patients, Phase I study once daily dosing",0%
same,PSA response rate,[8]; once daily dosing (N=9),33%
same,PSA response rate,[8]; twice daily dosing (N=26),11%
"CC(=O)O[C@H]1CC[C@@]2(C)C(=CC[C@@H]3[C@@H]2CC[C@]2(C)C(c4cccnc4)=CC[C@@H]32)C1 [AA, abiraterone acetate]",PSA response rate,[9]; ref 39,3%
same,PSA response rate,[9]; ref 40,8%

# From publication PMC7415516 (Clinical genitourinary cancer, 2020)
